In ChEMBL document CHEMBL1255460, “Cyclotide interactions with the nematode external surface” (Antimicrob Agents Chemother, 2010):
Activity calls are given as the source filed them. The calls are words filed in the database; no cut-off is given here.

Assays:
Assay type in all cases: functional, organism-based
[1] = tested on: Haemonchus contortus; assay: Antiparasitic activity against adult Haemonchus contortus assessed as decrease in motility
How it was run: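 Adult worms in groups of 10 in RPMI-based medium at 37°C, given ivermectin in DMSO at 0.1 to 100 nM, with 0.2% DMSO controls. Motility scored 30 h after start, using the O'Grady and Kotze system. Triplicate.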

[2] = tested on: Haemonchus contortus; assay: Antiparasitic activity against adult Haemonchus contortus assessed as [3H]inulin uptake at 10 nM
How it was run: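 Adult females taken from sheep abomasa 10 to 15 weeks postinfection, held in RPMI 1640-based medium (pH 6.8) at 37°C, in groups of 10. Ivermectin in DMSO given at 0.1 to 100 nM; DMSO-only controls at 0.2% final. [3H]inulin (4 μCi/ml final) added after 6 h. After a further 24 h, worms solubilized in 0.5 M KOH at 50°C overnight, neutralized, and radioactivity counted. Done in triplicate.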

[3] = tested on: Haemonchus contortus; assay: Antiparasitic activity against adult Haemonchus contortus assessed as [3H]inulin uptake at 1000 nM
[4] = tested on: Haemonchus contortus; assay: Antiparasitic activity against adult Haemonchus contortus assessed as reduction in FITC-dextran uptake at 10 nM after 24 hrs
How it was run: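 Groups of about 10 adult worms held 6 h with or without 10 nM ivermectin. FITC-dextran (40 kDa, 5 mg/ml final) then added. After 24 h, worms washed in PBS, fixed in 10% formalin, and photographed under white and UV light as a measure of feeding.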

[5] = tested on: Haemonchus contortus; assay: Antiparasitic activity against adult Haemonchus contortus pharyngeal ligation model assessed as decrease [3H]inulin uptake at 10 nM

Question: IVERMECTIN was tested. Which Activity [1] did it give?
Answer: Dose-dependent effect

Question: What about the Activity [2] of the same sequence?
Answer: inactive

Question: What about the Activity [3] of the same sequence?
Answer: inactive

Question: And the Activity [4]?
Answer: Active

Question: And the Activity [5]?
Answer: Active
